{"source": "paper PMC7028313", "about": "(ACS chemical neuroscience, 2019)", "key": {"[1]": {"target": "p38β kinase (Homo sapiens, UniProt Q15759)", "sequence (Q15759 whole entry)": "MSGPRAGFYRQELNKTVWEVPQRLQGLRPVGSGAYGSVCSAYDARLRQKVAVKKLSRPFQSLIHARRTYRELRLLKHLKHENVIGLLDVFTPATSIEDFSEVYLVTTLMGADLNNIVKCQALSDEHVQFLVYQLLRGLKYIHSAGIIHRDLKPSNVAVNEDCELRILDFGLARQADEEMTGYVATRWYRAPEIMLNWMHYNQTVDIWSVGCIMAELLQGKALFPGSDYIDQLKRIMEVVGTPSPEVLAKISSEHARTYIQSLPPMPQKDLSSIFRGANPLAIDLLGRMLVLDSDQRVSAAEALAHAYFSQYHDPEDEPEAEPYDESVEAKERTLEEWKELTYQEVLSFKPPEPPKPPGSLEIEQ", "experiment": "ADP-Glo kinase luminescent assay", "type": "biochemical", "conditions": "1 μM TPPU, relative to vehicle control"}, "[2]": {"tested_on": "Tau pS396 in SH-SY5Y cells", "experiment": "Anti-tau hyperphosphorylation ELISA", "type": "cell-based, human"}, "[3]": {"tested_on": "Aβ42 neurotoxicity in SH-SY5Y cells", "experiment": "Anti-Aβ42 neurotoxicity assay", "type": "cell-based, human", "conditions": "0.1 μM pretreatment 1 h then 10 μM Aβ42 72 h"}, "[4]": {"tested_on": "AMPKA2", "experiment": "ADP-Glo kinase luminescent assay", "type": "biochemical, human", "conditions": "1 μM TPPU, in comparison with p38β", "outline": "(§1)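 Test compound at 1 μM, or 0.2% PEG 400 vehicle. Incubated 1 h at room temperature, then ADP-Glo luminescence read. Staurosporine 1 μM served as reference. Activity expressed relative to vehicle. Duplicates, six independent experiments.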"}, "[5]": {"tested_on": "NF-κB (p50, p52, p65, RelB, c-Rel) in SH-SY5Y cells", "experiment": "Nuclear NF-κB DNA-binding ELISA", "type": "cell-based, human"}, "[6]": {"tested_on": "p38α", "experiment": "ADP-Glo kinase luminescent assay", "type": "biochemical, human", "conditions": "1 μM TPPU", "outline": "as §1"}, "[7]": {"tested_on": "p38δ", "experiment": "ADP-Glo kinase luminescent assay", "type": "biochemical, human", "conditions": "1 μM TPPU", "outline": "as §1"}, "[8]": {"target": "GSK-3β (Homo sapiens, UniProt P49841)", "sequence (P49841 whole entry)": "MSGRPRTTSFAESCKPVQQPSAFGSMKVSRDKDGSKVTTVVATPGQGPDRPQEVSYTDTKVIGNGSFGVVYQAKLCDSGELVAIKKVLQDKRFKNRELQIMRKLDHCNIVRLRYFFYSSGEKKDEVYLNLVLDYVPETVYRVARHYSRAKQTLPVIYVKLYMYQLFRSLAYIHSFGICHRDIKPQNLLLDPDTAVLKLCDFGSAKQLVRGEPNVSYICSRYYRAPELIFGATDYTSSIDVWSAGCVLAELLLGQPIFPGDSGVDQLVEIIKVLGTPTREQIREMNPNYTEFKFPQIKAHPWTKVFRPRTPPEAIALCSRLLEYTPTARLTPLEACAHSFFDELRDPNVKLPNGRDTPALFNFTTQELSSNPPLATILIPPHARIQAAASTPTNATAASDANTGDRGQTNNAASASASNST", "experiment": "ADP-Glo kinase luminescent assay", "type": "biochemical", "conditions": "1 μM TPPU, in comparison with p38β"}, "[9]": {"target": "T1, p38γ kinase (Homo sapiens, UniProt P53778)", "T1 sequence (P53778 1-367)": "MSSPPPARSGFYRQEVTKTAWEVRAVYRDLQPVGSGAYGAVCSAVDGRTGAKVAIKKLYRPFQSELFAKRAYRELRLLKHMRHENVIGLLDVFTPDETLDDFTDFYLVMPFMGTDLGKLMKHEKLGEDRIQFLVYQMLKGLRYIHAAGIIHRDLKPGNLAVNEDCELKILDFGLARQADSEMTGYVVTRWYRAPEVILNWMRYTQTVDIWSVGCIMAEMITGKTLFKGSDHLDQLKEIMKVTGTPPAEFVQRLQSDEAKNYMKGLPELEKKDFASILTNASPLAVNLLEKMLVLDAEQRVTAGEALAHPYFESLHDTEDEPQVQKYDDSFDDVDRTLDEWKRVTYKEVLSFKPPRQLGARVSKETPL", "experiment": "ADP-Glo kinase luminescent assay", "type": "biochemical", "conditions": "1 μM TPPU, relative to vehicle control"}, "[10]": {"tested_on": "CK1α1", "experiment": "ADP-Glo kinase luminescent assay", "type": "biochemical, human", "conditions": "1 μM TPPU, in comparison with p38β", "outline": "as §1"}, "[11]": {"tested_on": "SH-SY5Y cells", "experiment": "Cell viability / cytotoxicity MTS assay", "type": "cell-based, human", "conditions": "TPPU alone, 72 h"}, "[12]": {"tested_on": "SH-SY5Y cells", "experiment": "Neuronal morphology analysis under Aβ42", "type": "cell-based, human", "conditions": "100 nM pretreatment then 10 μM Aβ42, 72 h"}, "[13]": {"tested_on": "sEH in SH-SY5Y cells", "experiment": "Cellular sEH activity in SH-SY5Y cells, [3H]-t-DPPO substrate", "type": "cell-based, human", "conditions": "10, 100 and 1000 nM for 24 h"}, "[14]": {"tested_on": "sEH", "conditions": "read-out: IC50 sEH; cited from earlier work"}, "[15]": {"tested_on": "p38α/β", "conditions": "read-out: IC50 p38α/β; cited from earlier work"}, "[16]": {"tested_on": "mitochondrial membrane potential (Δψm) in SH-SY5Y cells", "experiment": "JC-10 mitochondrial membrane potential assay", "type": "cell-based, human"}}}
{"molecule": "CCC(=O)N1CCC(NC(=O)Nc2ccc(OC(F)(F)F)cc2)CC1", "note": "[TPPU]", "values": [{"measurement": "remaining kinase activity", "setting": "[1]", "value": 36, "unit": "%"}, {"measurement": "Aβ42-induced tau phosphorylation level at pS396", "setting": "[2]; 0.01, 0.1 and 1 μM pretreatment 1 h then 10 μM Aβ42 72 h, p < 0.0001", "value": "significantly mitigated"}, {"measurement": "alleviation of tau hyperphosphorylation compared with SB202190", "setting": "[2]; TPPU 0.01 μM versus SB202190 0.05 μM", "value": "stronger alleviative effect"}, {"measurement": "neuroprotection (cell viability)", "setting": "[3]", "value": "effective neuroprotection"}, {"measurement": "inhibition of kinase activity", "setting": "[4]", "value": "weakly inhibited"}, {"measurement": "nuclear translocation of NF-κB subunits", "setting": "[5]; 0.05 and 0.1 μM pretreatment 1 h then 5 μM Aβ42 8 h, p < 0.0001", "value": "inhibited nuclear translocation of all five subunits"}, {"measurement": "inhibitory effect on kinase activity", "setting": "[6]", "value": "not significant"}, {"measurement": "inhibitory effect on kinase activity", "setting": "[7]", "value": "not significant"}, {"measurement": "inhibition of kinase activity", "setting": "[8]", "value": "weakly inhibited"}, {"measurement": "remaining kinase activity", "setting": "[9]", "value": 49, "unit": "%"}, {"measurement": "inhibition of kinase activity", "setting": "[10]", "value": "weakly inhibited"}, {"measurement": "tolerable and nontoxic dose", "setting": "[11]", "value": "≤ 1000", "unit": "nM"}, {"measurement": "neuronal morphology / Aβ42 toxicity", "setting": "[12]", "value": "effectively relieved Aβ42 toxicity"}, {"measurement": "cellular sEH activities", "setting": "[13]", "value": "significantly decreased cellular sEH activities in a dose-dependent manner"}]}
{"molecule": "C[C@@H]1C[C@H]2[C@@H]3CCC4=CC(=O)C=C[C@]4(C)[C@@]3(F)[C@@H](O)C[C@]2(C)[C@@]1(O)C(=O)CO", "note": "[DEX, dexamethasone, reference compound]", "values": [{"measurement": "levels of NF-κB subunits in neuronal nuclei", "setting": "[5]; 0.1 μM DEX pretreatment 1 h then 5 μM Aβ42 8 h", "value": "significantly reduced levels of all five NF-κB subunits"}]}
{"molecule": "epoxyeicosatrienoic acids [EETs, reference compound]", "values": [{"measurement": "neuroprotection (cell viability)", "setting": "[3]", "value": "effective neuroprotection"}, {"measurement": "loss of Δψm induced by Aβ42", "setting": "[16]; 0.1 μM pretreatment, 10 μM Aβ42 72 h", "value": "attenuated the loss of Δψm"}]}
{"molecule": "N#CC(C#N)=NNc1ccc(OC(F)(F)F)cc1", "note": "[FCCP, carbonyl cyanide-4-(trifluoromethoxy)phenylhydrazone]", "values": [{"measurement": "Δψm depolarization (reference ionophore)", "setting": "[16]; FCCP 50 μM", "value": "depolarized Δψm"}]}
